Experimental data: ChEMBL document CHEMBL4152234, “Aminobenzothiazole derivatives stabilize the thermolabile p53 cancer mutant Y220C and show anticancer activity in p53-Y220C cell lines” (Eur J Med Chem, 2018)

Key:
Type in all cases: cell-based
[1] = test system: Cellular tumor antigen p53 (Homo sapiens), P04637 [Y220C]; assay: Activation of p53 Y220C mutant in human NUGC3 cells assessed as change in ESR1 mRNA level at 60 uM after 18 hrs by RT-PCR method relative to control
Method in brief: (§1)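 p53 signalling qPCR array covering 84 genes. Cells were exposed for 18 h, with 0.5% DMSO in both compound and control samples. Total RNA was extracted and purified. Fold-changes were calculated by ΔΔCt using β2-microglobulin (B2M) as the housekeeping gene. Two independent biological replicates were run per cell line.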

[2] = molecular target: T1, Cellular tumor antigen p53 (Homo sapiens, UniProt P04637); assay: Activation of p53 in human NUGC4 cells assessed as change in TNFRSF10D mRNA level at 60 uM after 18 hrs by RT-PCR method relative to control; settings: read-out: FC
[3] = molecular target: T1, Cellular tumor antigen p53; assay: Activation of p53 in human NUGC4 cells assessed as change in BCL2 mRNA level at 60 uM after 18 hrs by RT-PCR method relative to control; settings: read-out: FC
Method in brief: (§2)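 p53 signalling qPCR array covering 84 p53 pathway genes. Cells were exposed for 18 h, and compound and control wells both held 0.5% DMSO. Total RNA was extracted and purified. Fold-changes were calculated by the ΔΔCt method against the untreated sample, with β2-microglobulin (B2M) as the housekeeping gene. Each cell line was run in two independent biological replicates.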

[4] = molecular target: T1, Cellular tumor antigen p53; assay: Activation of p53 in human NUGC4 cells assessed as change in TP73 mRNA level at 60 uM after 18 hrs by RT-PCR method relative to control; settings: read-out: FC
[5] = test system: Cellular tumor antigen p53 (Homo sapiens), P04637 [Y220C]; assay: Activation of p53 Y220C mutant in human NUGC3 cells assessed as change in STAT1 mRNA level at 60 uM after 18 hrs by RT-PCR method relative to control; method in brief: as §2
[6] = molecular target: T1, Cellular tumor antigen p53; assay: Activation of p53 in human NUGC4 cells assessed as change in PTTG1 mRNA level at 60 uM after 18 hrs by RT-PCR method relative to control; settings: read-out: FC
[7] = test system: Cellular tumor antigen p53 (Homo sapiens), P04637 [Y220C]; assay: Activation of p53 Y220C mutant in human NUGC3 cells assessed as change in CRADD mRNA level at 60 uM after 18 hrs by RT-PCR method relative to control; method in brief: as §1
[8] = molecular target: T1, Cellular tumor antigen p53; assay: Activation of p53 in human NUGC4 cells assessed as change in TP63 mRNA level at 60 uM after 18 hrs by RT-PCR method relative to control; settings: read-out: FC
[9] = molecular target: T1, Cellular tumor antigen p53; assay: Activation of p53 in human NUGC4 cells assessed as change in FADD mRNA level at 60 uM after 18 hrs by RT-PCR method relative to control; settings: read-out: FC
Method in brief: (§3)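 p53 signaling qPCR array of 84 p53-pathway genes. Cells were treated in 6-well plates for 18 h with 0.5% DMSO in compound and control samples. Total RNA was extracted and fold-changes were obtained by the ΔΔCt method against untreated control, with β2-microglobulin (B2M) as housekeeping gene. Two independent biological replicates per cell line.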

[10] = test system: Cellular tumor antigen p53 (Homo sapiens), P04637 [Y220C]; assay: Activation of p53 Y220C mutant in human NUGC3 cells assessed as change in KRAS mRNA level at 60 uM after 18 hrs by RT-PCR method relative to control; method in brief: as §2
[11] = molecular target: T1, Cellular tumor antigen p53; assay: Activation of p53 in human NUGC4 cells assessed as change in BBC3 mRNA level at 60 uM after 18 hrs by RT-PCR method relative to control; settings: read-out: FC; method in brief: as §2
[12] = molecular target: T1, Cellular tumor antigen p53; assay: Activation of p53 in human NUGC4 cells assessed as change in CHEK2 mRNA level at 60 uM after 18 hrs by RT-PCR method relative to control; settings: read-out: FC; method in brief: as §3
[13] = test system: Cellular tumor antigen p53 (Homo sapiens), P04637 [Y220C]; assay: Activation of p53 Y220C mutant in human NUGC3 cells assessed as change in BBC3 mRNA level at 60 uM after 18 hrs by RT-PCR method relative to control; method in brief: as §1
[14] = test system: Cellular tumor antigen p53 (Homo sapiens), P04637 [Y220C]; assay: Activation of p53 Y220C mutant in human NUGC3 cells assessed as change in CHEK2 mRNA level at 60 uM after 18 hrs by RT-PCR method relative to control; method in brief: as §1
[15] = molecular target: T1, Cellular tumor antigen p53; assay: Activation of p53 in human NUGC4 cells assessed as change in BRCA1 mRNA level at 60 uM after 18 hrs by RT-PCR method relative to control; settings: read-out: FC; method in brief: as §3
[16] = test system: Cellular tumor antigen p53 (Homo sapiens), P04637 [Y220C]; assay: Activation of p53 Y220C mutant in human NUGC3 cells assessed as change in FASLG mRNA level at 60 uM after 18 hrs by RT-PCR method relative to control; method in brief: as §1
[17] = test system: Cellular tumor antigen p53 (Homo sapiens), P04637 [Y220C]; assay: Activation of p53 Y220C mutant in human NUGC3 cells assessed as change in EI24 mRNA level at 60 uM after 18 hrs by RT-PCR method relative to control; method in brief: as §1
[18] = molecular target: T1, Cellular tumor antigen p53; assay: Activation of p53 in human NUGC4 cells assessed as change in MYC mRNA level at 60 uM after 18 hrs by RT-PCR method relative to control; settings: read-out: FC; method in brief: as §3
[19] = test system: Cellular tumor antigen p53 (Homo sapiens), P04637 [Y220C]; assay: Activation of p53 Y220C mutant in human NUGC3 cells assessed as change in BCL2A1 mRNA level at 60 uM after 18 hrs by RT-PCR method relative to control; method in brief: as §1
[20] = test system: Cellular tumor antigen p53 (Homo sapiens), P04637 [Y220C]; assay: Activation of p53 Y220C mutant in human NUGC3 cells assessed as change in PRC1 mRNA level at 60 uM after 18 hrs by RT-PCR method relative to control; method in brief: as §2
[21] = test system: Cellular tumor antigen p53 (Homo sapiens), P04637 [Y220C]; assay: Activation of p53 Y220C mutant in human NUGC3 cells assessed as change in ADGRB1 mRNA level at 60 uM after 18 hrs by RT-PCR method relative to control; method in brief: as §1
[22] = molecular target: T1, Cellular tumor antigen p53; assay: Activation of p53 in human NUGC4 cells assessed as change in HK2 mRNA level at 60 uM after 18 hrs by RT-PCR method relative to control; settings: read-out: FC; method in brief: as §3
[23] = molecular target: T1, Cellular tumor antigen p53; assay: Activation of p53 in human NUGC4 cells assessed as change in ESR1 mRNA level at 60 uM after 18 hrs by RT-PCR method relative to control; settings: read-out: FC; method in brief: as §3
[24] = molecular target: T1, Cellular tumor antigen p53; assay: Activation of p53 in human NUGC4 cells assessed as change in TRAF2 mRNA level at 60 uM after 18 hrs by RT-PCR method relative to control; settings: read-out: FC
[25] = molecular target: T1, Cellular tumor antigen p53; assay: Activation of p53 in human NUGC4 cells assessed as change in CCNE1 mRNA level at 60 uM after 18 hrs by RT-PCR method relative to control; settings: read-out: FC; method in brief: as §3
[26] = molecular target: T1, Cellular tumor antigen p53; assay: Activation of p53 in human NUGC4 cells assessed as change in SIRT1 mRNA level at 60 uM after 18 hrs by RT-PCR method relative to control; settings: read-out: FC
[27] = molecular target: T1, Cellular tumor antigen p53; assay: Activation of p53 in human NUGC4 cells assessed as change in MCL1 mRNA level at 60 uM after 18 hrs by RT-PCR method relative to control; settings: read-out: FC; method in brief: as §3
[28] = molecular target: T1, Cellular tumor antigen p53; assay: Activation of p53 in human NUGC4 cells assessed as change in STAT1 mRNA level at 60 uM after 18 hrs by RT-PCR method relative to control; settings: read-out: FC
[29] = test system: Cellular tumor antigen p53 (Homo sapiens), P04637 [Y220C]; assay: Activation of p53 Y220C mutant in human NUGC3 cells assessed as change in MYC mRNA level at 60 uM after 18 hrs by RT-PCR method relative to control; method in brief: as §2

fold change (FC) [1]: 2.3 | fold induction at 60 µM [2]: 1 | fold induction at 60 µM [3]: 1.2 | fold induction at 60 µM [4]: 0.4 | fold change (FC) [5]: 0.8 | fold induction at 60 µM [6]: 0.9 | fold change (FC) [7]: 1.1 | fold induction at 60 µM [8]: 0.5 | fold induction at 60 µM [9]: 0.9 | fold change (FC) [10]: 1.2 | fold induction at 60 µM [11]: 1.3 | fold induction at 60 µM [12]: 0.7 | fold change (FC) [13]: 2.6 | fold change (FC) [14]: 1.1 | fold induction at 60 µM [15]: 0.7 | fold change (FC) [16]: 1.1 | fold change (FC) [17]: 0.8 | fold induction at 60 µM [18]: 0.7 | fold change (FC) [19]: 3.9 | fold change (FC) [20]: 1.1 | fold change (FC) [21]: 1.5 | fold induction at 60 µM [22]: 0.8 | fold induction at 60 µM [23]: 8.1 | fold induction at 60 µM [24]: 0.8 | fold induction at 60 µM [25]: 0.5 | fold induction at 60 µM [26]: 0.9 | fold induction at 60 µM [27]: 0.8 | fold induction at 60 µM [28]: 0.9 | fold change (FC) [29]: 2.4
Compound: CCNC(=O)c1c(O)c(I)c(-n2cccc2)c2sc(N(CC)CC)nc12
